Rows were chosen to be rich in hits. Some 3.6% of all compounds tested hit in one or more screens of this group.
IMP-1 inhibitor: blocks Pseudomonas aeruginosa IMP-1 metallo-beta-lactamase; purified IMP-1, nitrocefin hydrolysis, epi-absorbance fluorescence; inhibition, % at 5.6 µM; 290,000 tested, 0.45% active;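 active = inhibition above the mean plus 3 SD of all compounds in the same screening run, cut at about 4.5% in these data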
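system = purified recombinant IMP-1 beta-lactamase | amount = 0.2 nM IMP-1, as dispensed | medium = HEPES buffer pH 7.1 with ZnSO4 and Brij 35 | times = 25 °C, 15 min preincubation, 25 min reaction | detection = plate fluorescence quenching by hydrolysis product, ex 480/em 530 nm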
VIM-2 inh: inhibitors of Pseudomonas aeruginosa VIM-2 metallo-beta-lactamase. purified VIM-2, nitrocefin hydrolysis, epi-absorbance fluorescence. 290,000 tested, 0.89% active. AID 1527. inhibition, % at 5.6 µM;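 active = inhibition above the mean of all tested compounds plus 3 SD, cutoff set per screening run, cut at about 7.5% in these data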;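 also: red hydrolysis product quenches plate fluorescence so inhibitors raise well fluorescence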
PAFAH1B3 FP inh: inhibitors of human PAFAH1B3. inhibition, % at 3.39 µM. recombinant PAFAH1B3, FP-rhodamine probe, fluorescence polarization. 340,000 tested, 0.28% active;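 active = inhibition above the screen-wide average of all tested compounds plus 3 SD, cut at about 25% in these data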
Target sequence (Q15102 whole entry, looked up): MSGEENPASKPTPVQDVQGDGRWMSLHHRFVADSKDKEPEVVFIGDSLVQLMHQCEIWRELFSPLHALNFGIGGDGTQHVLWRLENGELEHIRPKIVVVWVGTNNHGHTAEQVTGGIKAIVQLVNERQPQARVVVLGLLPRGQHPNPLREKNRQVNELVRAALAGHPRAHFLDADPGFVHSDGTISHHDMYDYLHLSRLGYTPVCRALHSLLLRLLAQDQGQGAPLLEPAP
PAFAH2 FP inh: PAFAH2 (human) inhibition; 340,000 tested, 0.99% active; recombinant PAFAH2, FP-rhodamine activity probe, fluorescence polarization; inhibition, % at 3.39 µM;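 active = inhibition above the mean over all tested compounds plus 3 SD, cut at about 30% in these data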;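 also: inhibitors block probe labeling of enzyme so polarization drops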
pPAFAH FP inh: pPAFAH (human) enzyme inhibition. Q13093. recombinant pPAFAH, FP-rhodamine probe fluorescence polarization. inhibition, % at 3.39 µM. 330,000 tested, 1.5% active. AID 463082;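 active = inhibition above the mean inhibition across the screen plus 3 SD, cut at about 25% in these data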;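 also: inhibitors block binding of the rhodamine activity-based probe so polarization drops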
Target sequence (Q13093 whole entry, looked up): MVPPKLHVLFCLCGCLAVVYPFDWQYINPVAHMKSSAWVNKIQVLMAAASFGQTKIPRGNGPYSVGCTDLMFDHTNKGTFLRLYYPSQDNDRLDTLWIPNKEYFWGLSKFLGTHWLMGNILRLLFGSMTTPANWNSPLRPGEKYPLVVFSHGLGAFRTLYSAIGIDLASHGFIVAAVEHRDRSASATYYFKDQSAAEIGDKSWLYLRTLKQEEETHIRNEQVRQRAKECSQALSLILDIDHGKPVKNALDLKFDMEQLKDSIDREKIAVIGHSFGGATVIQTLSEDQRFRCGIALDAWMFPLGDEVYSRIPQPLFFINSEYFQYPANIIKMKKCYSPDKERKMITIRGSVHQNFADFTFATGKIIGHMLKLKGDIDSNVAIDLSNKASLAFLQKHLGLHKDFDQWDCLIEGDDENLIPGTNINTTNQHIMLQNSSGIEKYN
PAFAH1B2 FP inh: inhibitors of human PAFAH1B2. P68402. inhibition, % at 3.39 µM. AID 492953. recombinant PAFAH1B2, FP-rhodamine activity probe, fluorescence polarization. 340,000 tested, 1.2% active;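 active = inhibition above the mean of all tested compounds plus 3 SD, cut at about 24% in these data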
Of the large screens only hits and unclear results are named; the others gave an inactive call.

O=C(c1cc2c(s1)CCCCC2)N1CCN(c2ncccn2)CC1	none
O=C(N1CCOCC1)C1(c2ccccc2)CCCCC1	PAFAH1B2 FP inh 28
CO/N=C(/CNC(=O)c1cccc(Cl)c1)c1ccc(Cl)cc1	none
CCN1C(=O)[C@@H]2[C@@H](c3ccc(SC4CCCCC4)cc3)N3CCC[C@@]3(C(=O)OC)[C@@H]2C1=O	pPAFAH FP inh 29 (no result: IMP-1 inhibitor, VIM-2 inh)
CC(C)(C)OC(=O)NCCCCCNC(=O)c1nc[nH]c1C(=O)NCCCCCNC(=O)OC(C)(C)C	none (no result: IMP-1 inhibitor, VIM-2 inh)
N#C/C(=C\c1ccc(OCc2ccc(Br)cc2)cc1)C(=O)Nc1cccc(C(=O)O)c1	IMP-1 inhibitor 6.3, PAFAH1B2 FP inh 24.2
COc1ccc(CCNC(=S)N2CCN(S(=O)(=O)c3ccc(C)cc3)CC2)cc1	none (no result: IMP-1 inhibitor, VIM-2 inh)
CCN1CCc2c(sc(NC(=O)Nc3ccc(Cl)c(Cl)c3)c2C(N)=O)C1	pPAFAH FP inh 32.5
CCOC(=O)C1=C(COC(=O)c2ccc([N+](=O)[O-])s2)NC(=O)NC1C (configuration not stated)	PAFAH1B3 FP inh 52, PAFAH2 FP inh 36 (no result: IMP-1 inhibitor, VIM-2 inh)
COc1ccc(C2=CSC3=NCCN23)cc1OC	VIM-2 inh 9.0
Cc1ccccc1CSc1nnc([C@@H]2CCCN2)o1	IMP-1 inhibitor 5.7
COc1ccc(NS(=O)(=O)c2ccc3oc(Nc4ccc5c(c4)OCCO5)nc3c2)cc1	pPAFAH FP inh 26
CCOc1ccc(N=Nc2c(=O)[nH]n3c(=O)c4c([nH]c23)CCCC4)cc1	none
O=C(NCCCN1CCOCC1)c1cccc(NS(=O)(=O)c2ccc(Br)cc2)c1	PAFAH1B2 FP inh 24.5 (no result: IMP-1 inhibitor, VIM-2 inh)
Cc1ccc(NC(=O)COC(=O)c2ccc([N+](=O)[O-])s2)c(C)c1	PAFAH1B3 FP inh 28, PAFAH2 FP inh 39
O=C(NN1C(=O)CSC1=S)C(=O)NN1C(=O)CSC1=S	IMP-1 inhibitor 17.6
CC(=O)c1sc(NC(=O)CN2C(=O)C3CCCCC3C2=O)nc1-c1ccccc1 (configuration not stated)	none (no result: IMP-1 inhibitor, VIM-2 inh)
O=S(=O)(c1ccc(Cl)cc1)N1CCCC1c1nc2ccccc2s1 (configuration not stated)	pPAFAH FP inh 30.3
CCN(CC)S(=O)(=O)c1ccc(C(=O)Nc2cc(S(=O)(=O)N3CCOCC3)ccc2N2CCN(C)CC2)cc1	none (no result: IMP-1 inhibitor, VIM-2 inh, pPAFAH FP inh)
N#C/C(=C\c1ccc(OCc2ccc(F)cc2)cc1)C(=O)Nc1cccc(C(=O)O)c1	none
CN1CCN(c2ccc(NC(=O)c3cc([N+](=O)[O-])ccc3N3CCOCC3)cc2)CC1	VIM-2 inh 12
COc1ccc(NS(=O)(=O)c2ccc(O)c(C(=O)OCC(=O)Nc3ccc4c(c3)OCCO4)c2)cc1	pPAFAH FP inh 32
CC(C)c1c(C(=O)N/N=C/c2ccccc2OCc2c(F)cccc2Cl)nnn1-c1nonc1N	none
CCOC(=O)c1c(C)[nH]c(N=Nc2ccc(C)cc2)c1C	none
Cc1ccccc1-n1c(C)cc(/C=C(\C#N)C(=O)NCC2CCCO2)c1C (configuration not stated)	pPAFAH FP inh 26
CCOC(=O)NC1CCc2cc(OC)c(OC)c(OC)c2-c2ccc(OC)c(=O)cc21 (configuration not stated)	none (no result: IMP-1 inhibitor, VIM-2 inh, pPAFAH FP inh)
COc1ccccc1CNC(=O)CN1C(=O)NC2(CCCCCC2)C1=O	none (no result: IMP-1 inhibitor, VIM-2 inh)
O=S(=O)(NCCCc1ccccc1)c1ccc(Cl)cc1	PAFAH1B2 FP inh 26
CC12CCC(O)CC1=CCC1C2CCC2(C)c3[nH]ncc3CC12 (configuration not stated)	none (no result: IMP-1 inhibitor, VIM-2 inh, pPAFAH FP inh)
CCn1c(=O)c2cc(C(=O)N3CCN(C)CC3)sc2c2ccccc21	VIM-2 inh 9.0
Cc1ccc(C)c(N2CCN(c3ncccc3[N+](=O)[O-])CC2)c1	pPAFAH FP inh 28
CC1CCN(c2ccc(-c3cccc(NC(=O)c4ccco4)c3)nn2)CC1	none (no result: IMP-1 inhibitor, VIM-2 inh)
O=C(O)CCCNc1cc(N2CCC3(CC2)OCCO3)c2noc3c2c1C(=O)c1ccccc1-3	pPAFAH FP inh 76 (no result: PAFAH1B3 FP inh, PAFAH2 FP inh, PAFAH1B2 FP inh)
CC1CCN(c2ccccc2NC(=O)c2cc([N+](=O)[O-])ccc2N2CCOCC2)CC1	PAFAH1B2 FP inh 27
Cc1ccccc1NC(=O)NCCCCc1ccccc1	none
O=S(=O)(c1cc(Cl)cc(Cl)c1)N1CCCC1c1nc2ccccc2s1 (configuration not stated)	none
CN(C)S(=O)(=O)c1cccc(NC(=S)Nc2cccc3cnccc23)c1	VIM-2 inh 12 (no result: pPAFAH FP inh)
O=C(Nc1ccc2nc(-c3ccco3)c(-c3ccco3)nc2c1)NC1CC1	PAFAH1B3 FP inh 36, PAFAH2 FP inh 35 (no result: pPAFAH FP inh)
Cc1cccc(Oc2cc(NC(=O)Cn3cnc([N+](=O)[O-])n3)cc([N+](=O)[O-])c2)c1	pPAFAH FP inh 29
CCCCN(CC)CCCNC(=O)c1cn(C)c(=O)c2c1c1ccccc1n2C	none
COc1ccccc1CNC(=O)COC(=O)c1ccc(C)c(S(=O)(=O)N2CCCCC2)c1	PAFAH2 FP inh 42, pPAFAH FP inh 27
CN1CCN(C(=O)c2ccc(NS(=O)(=O)c3cccc([N+](=O)[O-])c3)cc2)CC1	none (no result: IMP-1 inhibitor, VIM-2 inh, pPAFAH FP inh)
Cc1cccc(OCC(=O)Nc2nnc(S(=O)(=O)N3CCCCC3)s2)c1	none
COc1ccc2[nH]c(=O)c(CN(Cc3ccco3)C(c3nnnn3Cc3ccccc3)C(C)C)cc2c1 (configuration not stated)	none
CCn1c(SC(=O)NC2CCCCC2)nnc1-c1cccs1	VIM-2 inh 11
C/C(=N/OC(=O)C1CC1c1ccccc1)c1ccccc1 (configuration not stated)	PAFAH2 FP inh 32, PAFAH1B2 FP inh 46
COc1ccc(NS(=O)(=O)c2cccc(C(=O)N3CCCC(C)C3)c2)cc1 (configuration not stated)	pPAFAH FP inh 24.6 (no result: IMP-1 inhibitor, VIM-2 inh)
CC(C)(C)c1cc(CNC2CS(=O)(=O)C[C@@H]2O)cc(C(C)(C)C)c1O (some centres not stated)	IMP-1 inhibitor 7.3
O=c1c(CO)cc(CO)cc(CO)c1O	none
COc1ccc(/C=C/c2ccc3c(Br)ccc(O)c3n2)cc1	none
COc1cc(OC)c(N(C)S(=O)(=O)c2cccc(C(=O)OCC(=O)NCc3ccco3)c2)cc1Cl	PAFAH2 FP inh 32, pPAFAH FP inh 33
CN(C)S(=O)(=O)c1cccc(C(=O)OCC(=O)Nc2sccc2C(N)=O)c1	none
CCN(CC)CCC(=O)N1C/C(=C/c2ccccc2)C(=O)/C(=C\c2ccccc2)C1	none (no result: IMP-1 inhibitor, VIM-2 inh, pPAFAH FP inh)
O=C(Nc1ccccc1N1CCOCC1)c1cccnc1Cl	IMP-1 inhibitor 47
Nc1c(C(=O)O)sc2nc3c(cc12)CCCC3	none (no result: PAFAH1B3 FP inh, PAFAH2 FP inh, PAFAH1B2 FP inh)
Cc1cc(C)c(C2=Nn3c(C)nnc3SC2C)cc1C (configuration not stated)	none
CC(C)CC(=O)Nc1cccc2c1C(=O)N(c1ccccc1)C2=O	IMP-1 inhibitor 7.5
CC(NC(=O)COC(=O)Cc1ccc(Cl)cc1)c1ccccc1 (configuration not stated)	none (no result: IMP-1 inhibitor, VIM-2 inh)
CC(/C=C\c1ccccc1)=C/C(=O)O	none
O=C(CSc1ccc(F)cc1)Nc1ccccc1N1CCOCC1	PAFAH1B2 FP inh 26
Cc1cccc(OCCNS(=O)(=O)c2ccc(Cl)cc2)c1	PAFAH1B2 FP inh 24.2 (no result: IMP-1 inhibitor, VIM-2 inh)
O=c1c2[nH]c3ccccc3c2ncn1CCCn1ccnc1	none
COc1ccc(NC(=O)C2CCC(C(C)(C)C)CC2)cc1S(=O)(=O)N1CCOCC1 (configuration not stated)	none (no result: IMP-1 inhibitor, VIM-2 inh)
O=C(CN1CCCCC1)NCC1(c2ccccc2)CCCC1	PAFAH1B2 FP inh 28.9
Cc1cc(=O)n2c3ccccc3n(CC(O)CN3CCC(C)CC3)c2c1C#N (configuration not stated)	none (no result: pPAFAH FP inh)
COc1ccccc1NC(=S)NCCc1ccc(Cl)cc1	PAFAH1B2 FP inh 34
O=C(COc1coc(CN2CCCc3ccccc32)cc1=O)Nc1ccc([N+](=O)[O-])cc1	none (no result: IMP-1 inhibitor, VIM-2 inh)
FC(F)(F)c1cccc(NC(=S)NNC(=S)NCc2ccccc2)c1	pPAFAH FP inh 47.7
Cc1cccc(NC(=S)NNC(=O)c2csc3c2CCCC3)c1	pPAFAH FP inh 26
Cn1c2ccccc2c2nnc(SCc3ccc4nonc4c3)nc21	none
